Experimental data from article PMC5592695 (Journal of medicinal chemistry, 2016).

Experiments:
[1] = system: R4A monoclonal antibody (anti-dsDNA) binding to DWEYS peptide; experiment: Competitive inhibition ELISA: R4A antibody binding to DWEYS-coated plates; parameters: species or system mouse
In short: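 D-DWEYS peptide at 20 µg/mL in PBS pH 7.2 coated overnight at 37 °C, uncovered; blocked with 3% BSA/PBS 1 h at 37 °C. R4A (20 µg/mL) preincubated with test compound at varying concentrations 1 h at 37 °C, then added to washed wells 1 h at 37 °C. AP-goat anti-mouse IgG 1:1000, 1 h RT; pNPP substrate 30–60 min; absorbance at 405 nm.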

[2] = system: R4A antibody binding to murine glomeruli; experiment: Kidney glomeruli R4A binding assay; parameters: species or system mouse; conditions: R4A 20 µg/mL preincubated with compound at 50 µM
In short: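 Glomeruli isolated from mice and adhered to glass slides. R4A was preincubated with test compound for 1 h at 37 °C, then applied to the glomeruli for 1 h at room temperature. Slides were washed with PBS. Bound antibody was detected with FITC-conjugated anti-mouse IgG and imaged by fluorescence microscopy.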

[3] = system: R4A antibody neurotoxicity in hippocampal neurons; experiment: Neurotoxicity model: R4A injected into hippocampus, TUNEL staining; assay type: in vivo; conditions: R4A 20 µg/mL preincubated with 50 µM compound, injected into mouse hippocampus
In short: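 Male C57BL/6 mice (30–34 g) under 2.5% avertin ip received a 2 µL stereotaxic injection into the dorsal hippocampus (CA1) of R4A (20 µg/mL) preincubated with vehicle or test compound (50 µM).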

[4] = Preliminary pharmacokinetics after intravenous or oral dosing; assay type: in vivo; conditions: iv 1 mg/kg or oral gavage 10 mg/kg, male CD-1 mice
[5] = system: NZB/W F1 mice (SLE model); experiment: NZB/W F1 lupus model efficacy testing; assay type: in vivo, mouse
In short: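 Female NZB/W F1 mice, randomised to groups (initially n = 10/group), dosed from 22 weeks of age, before severe proteinuria, with test compound or vehicle at 5 mg kg−1 day−1 as two daily ip injections (2.5 mL/kg each). Weekly body weight; proteinuria every 2 weeks; serum stored at −70 °C. Blinded kidney histology scored glomerular sclerosis, cellularity, crescents and interstitial inflammation.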

[6] = 5 mg/kg chronic dosing, NZB/W F1 mice, versus vehicle

| Compound | Inhibition of R4A / anti-dsDNA antibody binding in ELISA (qualitative) [1] | R4A binding to glomerular antigens [2] | Neurotoxic effect of R4A (TUNEL staining, neuronal apoptosis) [3] | also measured |
| --- | --- | --- | --- | --- |
| Cc1c(O)cccc1C(=O)N[C@@H](CSc1ccccc1)[C@H](O)CN1C[C@H]2CCCC[C@H]2C[C@H]1C(=O)NC(C)(C)C [Compound 2, nelfinavir, reference compound] | dose-dependently inhibited the binding of anti-dsDNA antibodies to target antigens | diminished binding to glomerular antigens |  |  |
| Cc1cccc(C)c1OCC(=O)N[C@@H](Cc1ccccc1)[C@@H](O)C[C@H](Cc1ccccc1)NC(=O)[C@H](C(C)C)N1CCCNC1=O [Compound 3, lopinavir] | dose-dependently inhibited the binding of anti-dsDNA antibodies to target antigens |  |  |  |
| CC(C)(C)NC[C@@H]1CC2CCCCC2CN1C[C@@H](O)[C@H](Cc1ccccc1)NC[C@H](CCN)NCC1Nc2ccccc2CC1O (stereo partly drawn) [Compound 5, 2-{[3-Amino-1-({1-benzyl-3-[3-(tert-butylamino-methyl)-octahydro-isoquinolin-2-yl]-2-hydroxy-propylamino}-methyl)-propylamino]-methyl}-1,2,3,4-tetrahydro-quinolin-3-ol] |  | decreased the binding of R4A to kidney tissue | abrogated this neurotoxic effect | PK profile (comparative) [4]: exhibited the best PK profile; Tolerability in PK study [4]: well tolerated at the administered dose levels; Onset of disease ([5]; 5 mg kg−1 day−1 b.i.d. ip, NZB/W F1 mice): delayed onset of disease (26–36 weeks); Body weights versus vehicle ([5]; 5 mg kg−1 day−1 in two daily ip injections, female NZB/W F1 mice from 22 weeks of age): similar; Kidney histology [5, 6]: preserved histology; Mouse IgG staining (autoantibody deposition) in glomeruli [5, 6]: significantly less staining for mouse IgG; Serum anti-DWEYS reactivity ([5]; 5 mg/kg chronic dosing, NZB/W F1 mice, versus vehicle sera): higher anti-DWEYS reactivity; Combined kidney pathology score ([5]; blinded histopathology, 60 weeks, versus vehicle, p < 0.05): significantly lower standard combined pathology scores |
| Cc1c(O)cccc1CN[C@@H](CSc1ccccc1)[C@H](O)CN1C[C@H]2CCCC[C@H]2C[C@H]1CNC(C)(C)C [Compound 6, 3-({3-[3-(tert-Butylaminomethyl)octahydroisoquinolin-2-yl]-2-hydroxy-1-phenylsulfanylmethylpropylamino}methyl)-2-methylphenol] |  | decreased the binding of R4A to kidney tissue | abrogated this neurotoxic effect |  |
| CNCCCN[C@H](CN[C@@H](Cc1ccccc1)C[C@H](O)[C@H](Cc1ccccc1)NCCOc1c(C)cccc1C)C(C)C [Compound 7, 2-[2-(2,6-Dimethylphenoxy)ethylamino]-5-[3-methyl-2-(3-methylaminopropylamino)butylamino]-1,6-diphenylhexan-3-ol] |  | decreased the binding of R4A to kidney tissue |  |  |
| saquinavir [Compound 1, reference compound] | dose-dependently inhibited the binding of anti-dsDNA antibodies to target antigens | diminished binding to glomerular antigens |  |  |
